Screens (PubChem)
UHRF1 MBD2 ctr: blocks human UHRF1 binding to methylated DNA; UHRF1 binding to methylated oligo, TR-FRET; 370,000 tested, 0.75% active; Q96T88; AID 687016; inhibition, % at 4.4 µM; in the data active = inhibition above about 21%;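 also: UHRF1 SRA domain binding a hemimethylated CpG hairpin DNA probe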
Rin1 Abl inh: human Rin1-Abl interaction inhibition; inhibition, % at 7.35 µM; TR-FRET Rin1/Abl binding, biochemical; P00519+Q13671; 360,000 tested, 0.4% active; in the data active = inhibition above about 5%, passing the limit was not always enough
TDP2 inh: TDP2 (human) inhibition, absorbance primary screen; O95551; recombinant TDP2, T5PNP hydrolysis, p-nitrophenol absorbance 415 nm; inhibition, % at 12.8 µM; 370,000 tested, 0.34% active; AID 720702;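 active = inhibition above the mean of all tested compounds plus 3 SD, set per campaign, cut at about 25% in these data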
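Test system: human TDP2 enzyme; Input: 120 nM TDP2 per well; Buffer or medium: Mg2+-containing Tris-HCl buffer, pH 7.5; Reagent: 5 mM T5PNP; Dosing: 12.8 µM single point, 1% DMSO; Incubation: reaction 2 h, 37 °C; Detection: p-Nitrophenol epi absorbance; Read-out: % inhibition relative to enzyme-containing and enzyme-free wells; Replicates: single well per compound.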
LEDGF integ inh: blocks HIV-1 LEDGF/p75-dependent DNA integration | AID 743269 | TR-FRET IN-LEDGF/p75 DNA integration, Eu/Cy5 | 370,000 tested, 0.64% active | inhibition, % at 3.7 µM;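 active = inhibition above the screen-wide mean plus 3 SD, cut at about 13% in these data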;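 also: signal is the Cy5 over europium emission ratio at 671 and 618 nm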
MBD2 DNA inh: blocks human MBD2 binding to methylated DNA. TR-FRET, MBD2 binding to methylated oligonucleotide. inhibition, % at 4.4 µM. 370,000 tested, 0.31% active. AID 686964; in the data active = inhibition above about 13%
Large screens that a line does not name were inactive. The list is not random: actives were taken first. Their share in the collection is about 1.9%.

N#CCN1C(=O)NC2(CCCc3sccc32)C1=O (configuration not stated)	UHRF1 MBD2 ctr 94
CSc1ccccc1NC(=O)Cc1ccccc1	UHRF1 MBD2 ctr 23
CC(C)n1c(SCC(=O)NC2CCCCC2)nnc1-c1ccco1	UHRF1 MBD2 ctr 43.1
O=C(c1cc2nc(C3CC3)cc(C(F)F)n2n1)N1CCOCC1	UHRF1 MBD2 ctr 21
CSc1nccc(-c2nn(-c3ccc(C)cc3)ccc2=O)n1	UHRF1 MBD2 ctr 23
NC(=O)C1CC(=O)N(c2ccc(OCc3c(F)cccc3Cl)cc2)C1 (configuration not stated)	none
COc1ccc(C2(C(=O)Nc3ccc(S(=O)(=O)Nc4nc(C)cc(C)n4)cc3)CCCC2)cc1OC	UHRF1 MBD2 ctr 42.8
CCNc1nc(-c2cc(C)n(Cc3ccco3)c2C)cs1	none
O=C(CCCN1C(=O)/C(=C\c2ccccc2)SC1=S)Nc1ccc(O)cc1C(=O)O	none
Cc1nn(-c2ccccc2)c(C)c1C=NNC(=O)CSc1nc2ccccc2n1C	none (no result: Rin1 Abl inh)
COCCNC(=O)CN(C(=O)Cn1nnc2ccccc21)c1ccc(F)c(Cl)c1	UHRF1 MBD2 ctr 81.5
C/C=C/C=C\C(=O)Nc1cccc(C2=NOC3(C2)C[C@H](C(N)=O)N(C(=O)CC#N)C3)c1 (some centres not stated)	MBD2 DNA inh 19.4
CCN(c1ccccc1)S(=O)(=O)c1cc(C(=O)OCC(=O)c2c(N)n(C)c(=O)n(C)c2=O)ccc1C	UHRF1 MBD2 ctr 32
Cc1nc2c(=O)[nH]c(=S)[nH]c2[nH]c1=O	UHRF1 MBD2 ctr 85, LEDGF integ inh 22, MBD2 DNA inh 48
CC1CN(Cc2cc(=O)n3ccsc3n2)CC(C)O1 (configuration not stated)	UHRF1 MBD2 ctr 21
CCOC(=O)c1ccc(NC(=O)COc2ccc(CNCCO)cc2OCC)cc1	UHRF1 MBD2 ctr 102
Cc1ccc(Cn2cc(COC(=O)NCCc3c[nH]c4ccccc34)nn2)cc1	none (no result: Rin1 Abl inh)
Cc1nc(N(C)C)c2sc(=S)n(C)c2n1	UHRF1 MBD2 ctr 27.4
CCN(C(=O)C(C)N1C(=O)/C(=C/c2ccco2)SC1=S)C1CCS(=O)(=O)C1 (configuration not stated)	UHRF1 MBD2 ctr 31, LEDGF integ inh 49
Fc1ccc(-c2n[nH]c(=S)n2N=Cc2ccc(OCc3ccccc3)cc2)cc1	none (no result: Rin1 Abl inh)
CCO/C=C/C(=O)N(C)CCC#N	UHRF1 MBD2 ctr 100.1
Cc1ccc(COC(=O)c2cccc(S(=O)(=O)N3CCCCC3)c2)cc1	none
CC1(C)OC(=O)C2=C(CC(CCc3ccccc3)OC2CCc2ccccc2)O1 (configuration not stated)	UHRF1 MBD2 ctr 21.0 (no result: Rin1 Abl inh)
COc1ccc(C(=O)Nn2c(CC(C)C)nc3cc(OC)c(OC)cc3c2=O)c(OC)c1	UHRF1 MBD2 ctr 34.3
CCCCNC(=O)C[C@H]1C[C@@]2(C(=O)OC)C(=C[C@H](C(C)C)O[C@@H]2C2CC2)N(Cc2ccccc2)C1=O	UHRF1 MBD2 ctr 24.2 (no result: Rin1 Abl inh)
CC(=O)c1cccc(NC(=O)c2cc(C)no2)c1	UHRF1 MBD2 ctr 64.5
CCN(CC)CCCNc1nc(-c2ccccc2)nc2ccccc12	none
Cc1ccc(NC(=S)NNC(=O)c2cnccn2)cc1	none (no result: Rin1 Abl inh)
COC(=O)C1=C(C)N(Cc2cccc(C(F)(F)F)c2)C(=NCc2ccc3c(c2)OCO3)NC1c1ccc(F)cc1 (configuration not stated)	none (no result: Rin1 Abl inh)
Cc1ccc(C(=O)NNC(=O)CSc2nc(N)cc(N)n2)cc1	none
COC(=O)[C@@]12CCCCC=C1N(CCc1ccc(Cl)cc1)C(=O)[C@H]2CC(=O)NCC1CCCCC1	none (no result: Rin1 Abl inh)
Cc1ccc2nsnc2c1N	none
Cn1cccc1[C@]1(O)C(=O)Nc2ccc(F)cc21	none (no result: Rin1 Abl inh)
CC[N+](CC)(CC)CCOc1ccc(/C=C/c2ccccc2)cc1	none
Cc1ccc(S(=O)(=O)N2c3ccccc3C[C@H]2CC=C(c2ccccc2)c2ccccc2)cc1	none (no result: Rin1 Abl inh)
COc1ccccc1NC(=S)NC(=O)c1c(-c2ccccc2Cl)noc1C	UHRF1 MBD2 ctr 23.8
COc1ccc2c(c1)CCCN2C(=O)C1CCCN(S(=O)(=O)c2ccccc2)C1 (configuration not stated)	none (no result: Rin1 Abl inh)
O=C1Cc2ccccc2C(=O)N1c1ccc(F)cc1Cl	UHRF1 MBD2 ctr 36.6
CCc1ccc(OCC(=O)NC(=S)Nc2ccc(C(C)=O)cc2)c(Br)c1	UHRF1 MBD2 ctr 24.0
O=C(CN1C(=O)CC(c2ccccc2)S(=O)(=O)c2ccccc21)N1CCCCC1 (configuration not stated)	UHRF1 MBD2 ctr 23.9
Cc1ccccc1Nc1cc2ccccc2c(=O)[nH]1	Rin1 Abl inh 16 (no result: UHRF1 MBD2 ctr, TDP2 inh, LEDGF integ inh, MBD2 DNA inh)
Cc1nn(-c2ccc(C(=O)O)cc2)c(C)c1Cl	none
O=C(NCc1ccco1)C1Cc2ccccc2CN1S(=O)(=O)c1ccccc1F (configuration not stated)	LEDGF integ inh 14.0
O=c1[nH]nc(-c2ccccc2)cc1-c1ccccc1	none
O=C1C(=Cc2cn(-c3ccccc3)nc2-c2ccc(OCc3ccccc3F)cc2)SC(=S)N1CCS(=O)(=O)O	UHRF1 MBD2 ctr 58
CC(=O)c1cccc(NC(=O)CN(C2CCCCC2)S(C)(=O)=O)c1	none
CCOc1cc(C(=O)NC)cc(Br)c1OCc1ccccc1	UHRF1 MBD2 ctr 48.4
COC(=O)[C@]12CCCCC=C1N(Cc1ccc(OC)cc1)C(=O)[C@@H]2CC(=O)NCCc1ccccc1OC	none (no result: Rin1 Abl inh)
CCSc1nccc(-c2nn(-c3ccc(C)cc3)ccc2=O)n1	none
O=C(NNC(=O)c1cccc(-n2cccc2)c1)c1ccccc1	none
Nc1ccc(S(=O)(=O)c2cc(O)c3ccccc3c2O)cc1	TDP2 inh 28
CCOc1ccc(NS(=O)(=O)c2ccc(C(=O)N(C)CC(=O)Nc3ccc(OC)cc3)cc2)cc1	none
CCCCNC(=O)OCCCN1CCC2(CCC(c3ccccc3)CC2)C1 (configuration not stated)	none (no result: Rin1 Abl inh)
Cc1ccc(NC(=O)/C(=C\c2ccco2)NC(=O)c2ccco2)cc1	none
CC(=O)Nc1nc2ncccn2c1-c1ccccc1	none (no result: Rin1 Abl inh)
COc1ccc(C23CC4CC(CC(C4)C2)C3)cc1C(=O)NCCN(C)C	none
CCNC(=O)/C=C1\NC(C)(C)Cc2c1ccc1ccccc21	UHRF1 MBD2 ctr 22
C[C@@H]1CN([C@H](C)CO)S(=O)(=O)c2ccc(C#CC3CCCC3)cc2O[C@H]1CN(C)C(=O)Cc1ccccc1	UHRF1 MBD2 ctr 22.0
CC(C)NC(=O)C1(C)CN(S(C)(=O)=O)CC(=O)N1CCOc1ccccc1 (configuration not stated)	UHRF1 MBD2 ctr 40.3 (no result: Rin1 Abl inh)
O=C(CN1C(=O)CCSc2ccccc21)Nc1ccc(Cl)c(Cl)c1	none (no result: Rin1 Abl inh)
